Reference: ChEMBL document CHEMBL2046356, “Synthesis and evaluation of a set of para-substituted 4-phenylpiperidines and 4-phenylpiperazines as monoamine oxidase (MAO) inhibitors” (J Med Chem, 2012)
Activity calls are given as the source filed them. No cut-off for these calls is given here.

Assays:
[1] = target: T1, Amine oxidase [flavin-containing] A (Rattus norvegicus, UniProt P21396); assay: Displacement of [3H]-Ro 41-1049 from MAO-A receptor in rat cerebral cortex; assay type: tissue-based
T1 sequence (P21396 whole entry): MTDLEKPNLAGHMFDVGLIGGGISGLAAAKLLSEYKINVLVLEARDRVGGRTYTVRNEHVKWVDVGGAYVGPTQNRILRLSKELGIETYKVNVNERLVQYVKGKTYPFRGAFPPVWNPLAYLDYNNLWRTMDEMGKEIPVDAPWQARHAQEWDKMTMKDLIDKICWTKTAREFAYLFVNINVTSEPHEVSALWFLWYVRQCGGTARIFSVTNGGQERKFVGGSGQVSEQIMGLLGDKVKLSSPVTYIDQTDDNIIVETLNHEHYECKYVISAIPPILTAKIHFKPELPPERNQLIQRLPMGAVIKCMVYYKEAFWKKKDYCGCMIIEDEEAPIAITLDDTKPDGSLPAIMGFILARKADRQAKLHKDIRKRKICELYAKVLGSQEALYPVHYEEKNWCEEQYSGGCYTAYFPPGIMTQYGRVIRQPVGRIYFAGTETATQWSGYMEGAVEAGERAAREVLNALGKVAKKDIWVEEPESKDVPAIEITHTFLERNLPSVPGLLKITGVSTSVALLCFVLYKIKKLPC

Rattus norvegicus [2] = assay: Decrease in DOPAC level in Sprague-Dawley rat striatum at 100 umol/kg, sc measured after 1 hr compound administration; assay type: functional; parameters: scale not given: the % may be the effect or the level left
Summary of the method: (§1)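 Compounds were given to freely moving rats. Brain tissue was taken post-mortem, and striatal levels of each monoamine and its metabolites were quantified.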

[3] = target: T2, Amine oxidase [flavin-containing] B (Rattus norvegicus, UniProt P19643); assay: Displacement of [3H]-Ro 16-6491 from MAO-B receptor in rat cerebral cortex; assay type: tissue-based
T2 sequence (P19643 whole entry): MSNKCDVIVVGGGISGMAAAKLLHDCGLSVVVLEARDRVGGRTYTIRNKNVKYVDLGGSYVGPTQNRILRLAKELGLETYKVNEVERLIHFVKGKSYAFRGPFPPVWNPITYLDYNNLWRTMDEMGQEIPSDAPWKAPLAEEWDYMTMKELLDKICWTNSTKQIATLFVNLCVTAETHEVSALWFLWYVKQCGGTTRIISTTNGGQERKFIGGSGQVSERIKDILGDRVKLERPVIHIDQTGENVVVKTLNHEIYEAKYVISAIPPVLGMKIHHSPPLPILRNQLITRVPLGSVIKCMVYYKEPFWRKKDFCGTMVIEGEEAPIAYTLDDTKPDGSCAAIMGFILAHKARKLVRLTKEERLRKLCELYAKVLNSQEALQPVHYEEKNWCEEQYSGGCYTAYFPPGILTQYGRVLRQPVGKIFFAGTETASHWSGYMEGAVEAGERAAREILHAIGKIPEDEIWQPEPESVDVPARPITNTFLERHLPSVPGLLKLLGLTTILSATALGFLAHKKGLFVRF

Rattus norvegicus [4] = assay: Increase in 3-MT level in Sprague-Dawley rat striatum at 100 umol/kg, sc measured after 1 hr compound administration; assay type: functional; summary of the method: as §1
Rattus norvegicus [5] = assay: Decrease in DOPAC level in Sprague-Dawley rat striatum at 53 umol/kg, sc measured after 1 hr compound administration; assay type: functional; parameters: scale not given: the % may be the effect or the level left; summary of the method: as §1
Rattus norvegicus [6] = assay: Increase in 3-MT level in Sprague-Dawley rat striatum at 53 umol/kg, sc measured after 1 hr compound administration; assay type: functional; summary of the method: as §1
Rattus norvegicus [7] = assay: Decrease in DOPAC level in Sprague-Dawley rat striatum at 5.3 umol/kg, sc measured after 1 hr compound administration; assay type: functional; parameters: scale not given: the % may be the effect or the level left; summary of the method: as §1
Rattus norvegicus [8] = assay: Increase in 3-MT level in Sprague-Dawley rat striatum at 5.3 umol/kg, sc measured after 1 hr compound administration; assay type: functional; summary of the method: as §1
Rattus norvegicus [9] = assay: Decrease in homovanillic acid level in Sprague-Dawley rat brain at 50 umol/kg, sc measured by microdialysis; assay type: functional, organism-based
Rattus norvegicus [10] = assay: Decrease in DOPAC level in Sprague-Dawley rat brain at 50 umol/kg, sc measured by microdialysis; assay type: functional, organism-based
Rattus norvegicus [11] = assay: Increase in 3-MT level in Sprague-Dawley rat brain at 50 umol/kg, sc measured by microdialysis; assay type: functional, organism-based
Rattus norvegicus [12] = assay: Increase in 3-MT level in Sprague-Dawley rat striatum at 37 umol/kg, sc measured after 1 hr compound administration; assay type: functional
Summary of the method: (§2)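 Unrestrained rats were dosed, and post-mortem striatal brain tissue was then analysed. Each monoamine and its metabolites (DOPAC, 3-MT) were quantified in the tissue.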

Rattus norvegicus [13] = assay: Decrease in DOPAC level in Sprague-Dawley rat striatum at 37 umol/kg, sc measured after 1 hr compound administration; assay type: functional; parameters: scale not given: the % may be the effect or the level left; summary of the method: as §2

Compound: CCCN1CCC(c2ccc(C#N)cc2)CC1
- Ki [1]: 93.3 µM
- Activity (Rattus norvegicus [2]): 105%
- Ki [3]: 589 µM
- Activity (Rattus norvegicus [4]): 115%

Compound: CCCN1CCN(c2ccccc2)CC1
- Ki [1]: 46.8 µM
- Activity (Rattus norvegicus [2]): 180%
- Activity (Rattus norvegicus [4]): 100%

Compound: CCCN1CCC(c2ccccc2)CC1
- Ki [1]: 9.77 µM
- Activity (Rattus norvegicus [2]): 130%
- Activity (Rattus norvegicus [4]): 100%

Compound: CCCN1CCN(c2ccc(OS(=O)(=O)C(F)(F)F)cc2)CC1
- Ki [1]: 17 µM
- Activity (Rattus norvegicus [2]): 121%
- Ki [3]: 0.0331 µM
- Activity (Rattus norvegicus [4]): 120%

Compound: C#CCN(C)[C@H](C)Cc1ccccc1 [SELEGILINE]
- Activity (Rattus norvegicus [5]): 37%
- Activity (Rattus norvegicus [6]): 145%
- Activity (Rattus norvegicus [7]): 83%
- Activity (Rattus norvegicus [8]): 110%

Compound: CCCN1CCN(c2ccc(OC)cc2)CC1
- Ki [1]: 1.41 µM
- Activity (Rattus norvegicus [2]): 71%
- Ki [3]: 589 µM
- Activity (Rattus norvegicus [4]): 135%

Compound: CCCN1CCC(c2ccc(S(C)(=O)=O)cc2)CC1
- Ki [1]: 589 µM
- Activity (Rattus norvegicus [2]): 100%
- Ki [3]: 589 µM
- Activity (Rattus norvegicus [4]): 100%

Compound: CCCCOc1ccc(C2CCN(CCC)CC2)cc1
- Ki [1]: 0.372 µM
- Activity (Rattus norvegicus [9]): Active
- Activity (Rattus norvegicus [10]): Active
- Activity (Rattus norvegicus [2]): 40%
- Ki [3]: 1.58 µM
- Activity (Rattus norvegicus [11]): Active
- Activity (Rattus norvegicus [4]): 150%

Compound: CCCN1CCC(c2ccc(N3CCOCC3)cc2)CC1
- Ki [1]: 1.2 µM
- Activity (Rattus norvegicus [2]): 38%
- Ki [3]: 12.9 µM
- Activity (Rattus norvegicus [4]): 160%

Compound: CCCN1CCC(c2ccc(OC)cc2)CC1
- Ki [1]: 0.24 µM
- Activity (Rattus norvegicus [2]): 22%
- Ki [3]: 219 µM
- Activity (Rattus norvegicus [4]): 260%

Compound: CCCN1CCC(c2ccc(C(F)(F)F)cc2)CC1
- Ki [1]: 6.92 µM
- Activity (Rattus norvegicus [2]): 86%
- Ki [3]: 12.9 µM
- Activity (Rattus norvegicus [4]): 100%

Compound: O=C(NCCN1CCOCC1)c1ccc(Cl)cc1 [MOCLOBEMIDE]
- Activity (Rattus norvegicus [12]): 400%
- Ki [3]: > 100 µM
- Activity (Rattus norvegicus [13]): 18%

Compound: CCCN1CCC(c2ccc(Cl)cc2)CC1
- Ki [1]: 1.51 µM
- Activity (Rattus norvegicus [2]): 68%
- Ki [3]: 38 µM
- Activity (Rattus norvegicus [4]): 130%
